Measurements taken from ChEMBL document CHEMBL4689842, “EUbOPEN Chemogenomics Library wave 1” (2021).
Values joined by “and” are separate entries in the source; they are usually repeats but may differ in a detail not shown here. Equal entries are not always repeated.

Tested on: U2OS
Experiment: Multiplex assay against U2OS
Format: toxicity, cell-based
Settings: human
Outline: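 Live cells carried four stains from seeding: Hoechst33342, BioTracker Green Microtubule Cytoskeleton Dye, MitoTracker Red and Annexin V Alexa Fluor 680. They were imaged on a CQ1 microscope at 37°C and 5% CO2 after compound addition. Using CellPathfinder machine-learning gating, cells were split into Hoechst high-intensity objects or normal cells, normal cells into healthy, pyknosed or fragmented nuclei, and pyknosed cells into mitotic or apoptotic; tubulin, mitochondrial-mass and membrane-permeability phenotypes are per cents of healthy-nucleus cells.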

[1] = 12 h, 1 µM, compound concentration 1 uM, replicate 1
[2] = 12 h, 1 µM, compound concentration 1 uM, replicate 2
[3] = 12 h, 10 µM, compound concentration 10 uM, replicate 1
[4] = 12 h, 10 µM, compound concentration 10 uM, replicate 2
[5] = 24 h, 1 µM, compound concentration 1 uM, replicate 1
[6] = 24 h, 1 µM, compound concentration 1 uM, replicate 2
[7] = 24 h, 10 µM, compound concentration 10 uM, replicate 1
[8] = 24 h, 10 µM, compound concentration 10 uM, replicate 2
[9] = 48 h, 1 µM, compound concentration 1 uM, replicate 1
[10] = 48 h, 1 µM, compound concentration 1 uM, replicate 2
[11] = 48 h, 10 µM, compound concentration 10 uM, replicate 1
[12] = 48 h, 10 µM, compound concentration 10 uM, replicate 2

## CN1CCN(Cc2ccc(Nc3ncc(Cl)c(Nc4ccccc4S(=O)(=O)N(C)C)n3)cc2)CC1 [DUBERMATINIB]
[1]
  Population Apoptotic (%): 73%
  Population Fragmented Nuclei (%): 20%
  Population Healthy Nuclei (%): 51%
  Population Hoechst High Intensity Objects (%): 11%
  Population Membrane Permeable-Phenotype (%): 6%
  Population Mitochondria Different-Phenotype (%): 9%
  Population Mitotic Cells (%): 26%
  Population Normal (%): 88%
  Population Pyknosed Nuclei (%): 27%
  Population Tubulin-Different-Phenotype (%): 6%
  Total Cell Count: 172
[2]
  Population Apoptotic (%): 100%
  Population Fragmented Nuclei (%): 13%
  Population Healthy Nuclei (%): 83%
  Population Hoechst High Intensity Objects (%): 10%
  Population Membrane Permeable-Phenotype (%): 4%
  Population Mitochondria Different-Phenotype (%): 16%
  Population Mitotic Cells (%): 0%
  Population Normal (%): 89%
  Population Pyknosed Nuclei (%): 2%
  Population Tubulin-Different-Phenotype (%): 11%
  Total Cell Count: 65
[3]
  Population Apoptotic (%): 78%
  Population Fragmented Nuclei (%): 25%
  Population Healthy Nuclei (%): 44%
  Population Hoechst High Intensity Objects (%): 12%
  Population Membrane Permeable-Phenotype (%): 9%
  Population Mitochondria Different-Phenotype (%): 40%
  Population Mitotic Cells (%): 21%
  Population Normal (%): 87%
  Population Pyknosed Nuclei (%): 29%
  Population Tubulin-Different-Phenotype (%): 28%
  Total Cell Count: 140
[4]
  Population Apoptotic (%): 73%
  Population Fragmented Nuclei (%): 45%
  Population Healthy Nuclei (%): 31%
  Population Hoechst High Intensity Objects (%): 9%
  Population Membrane Permeable-Phenotype (%): 28%
  Population Mitochondria Different-Phenotype (%): 38%
  Population Mitotic Cells (%): 26%
  Population Normal (%): 90%
  Population Pyknosed Nuclei (%): 22%
  Population Tubulin-Different-Phenotype (%): 42%
  Total Cell Count: 91
[5]
  Population Apoptotic (%): 88%
  Population Fragmented Nuclei (%): 29%
  Population Healthy Nuclei (%): 45%
  Population Hoechst High Intensity Objects (%): 10%
  Population Membrane Permeable-Phenotype (%): 11%
  Population Mitochondria Different-Phenotype (%): 14%
  Population Mitotic Cells (%): 11%
  Population Normal (%): 90%
  Population Pyknosed Nuclei (%): 25%
  Population Tubulin-Different-Phenotype (%): 4%
  Total Cell Count: 188
[6]
  Population Apoptotic (%): 0%
  Population Fragmented Nuclei (%): 11%
  Population Healthy Nuclei (%): 83%
  Population Hoechst High Intensity Objects (%): 6%
  Population Membrane Permeable-Phenotype (%): 4%
  Population Mitochondria Different-Phenotype (%): 36%
  Population Mitotic Cells (%): 100%
  Population Normal (%): 93%
  Population Pyknosed Nuclei (%): 4%
  Population Tubulin-Different-Phenotype (%): 14%
  Total Cell Count: 70
[7]
  Population Apoptotic (%): 84%
  Population Fragmented Nuclei (%): 38%
  Population Healthy Nuclei (%): 24%
  Population Hoechst High Intensity Objects (%): 19%
  Population Membrane Permeable-Phenotype (%): 4%
  Population Mitochondria Different-Phenotype (%): 45%
  Population Mitotic Cells (%): 15%
  Population Normal (%): 80%
  Population Pyknosed Nuclei (%): 37%
  Population Tubulin-Different-Phenotype (%): 22%
  Total Cell Count: 150
[8]
  Population Apoptotic (%): 95%
  Population Fragmented Nuclei (%): 30%
  Population Healthy Nuclei (%): 33%
  Population Hoechst High Intensity Objects (%): 14%
  Population Membrane Permeable-Phenotype (%): 55%
  Population Mitochondria Different-Phenotype (%): 55%
  Population Mitotic Cells (%): 4%
  Population Normal (%): 85%
  Population Pyknosed Nuclei (%): 36%
  Population Tubulin-Different-Phenotype (%): 65%
  Total Cell Count: 87
[9]
  Population Apoptotic (%): 82%
  Population Fragmented Nuclei (%): 29%
  Population Healthy Nuclei (%): 44%
  Population Hoechst High Intensity Objects (%): 8%
  Population Membrane Permeable-Phenotype (%): 8%
  Population Mitochondria Different-Phenotype (%): 28%
  Population Mitotic Cells (%): 17%
  Population Normal (%): 91%
  Population Pyknosed Nuclei (%): 25%
  Population Tubulin-Different-Phenotype (%): 11%
  Total Cell Count: 217
[10]
  Population Apoptotic (%): 100%
  Population Fragmented Nuclei (%): 16%
  Population Healthy Nuclei (%): 78%
  Population Mitochondria Different-Phenotype (%): 37%
  Population Mitotic Cells (%): 0%
  Population Pyknosed Nuclei (%): 4%
  Population Tubulin-Different-Phenotype (%): 17%
  Total Cell Count: 87
[11]
  Population Apoptotic (%): 92%
  Population Fragmented Nuclei (%): 40%
  Population Healthy Nuclei (%): 8%
  Population Hoechst High Intensity Objects (%): 30%
  Population Membrane Permeable-Phenotype (%): 33%
  Population Mitochondria Different-Phenotype (%): 50%
  Population Mitotic Cells (%): 7%
  Population Normal (%): 69%
  Population Pyknosed Nuclei (%): 51%
  Population Tubulin-Different-Phenotype (%): 33%
  Total Cell Count: 146
[12]
  Population Apoptotic (%): 85%
  Population Fragmented Nuclei (%): 24%
  Population Healthy Nuclei (%): 49%
  Population Hoechst High Intensity Objects (%): 20%
  Population Membrane Permeable-Phenotype (%): 80%
  Population Mitochondria Different-Phenotype (%): 84%
  Population Mitotic Cells (%): 14%
  Population Normal (%): 79%
  Population Pyknosed Nuclei (%): 26%
  Population Tubulin-Different-Phenotype (%): 76%
  Total Cell Count: 104

## CN1CCN(Cc2cc(NC(=O)c3ccc4c(c3)CN(c3ccccc3)CC4)cc(C(F)(F)F)c2)CC1
[1]
  Population Apoptotic (%): 35% and 75%
  Population Healthy Nuclei (%): 63% and 89%
  Population Hoechst High Intensity Objects (%): 2%
  Population Membrane Permeable-Phenotype (%): 28% and 46%
  Population Mitotic Cells (%): 64% and 25%
  Population Normal (%): 97%
  Population Tubulin-Different-Phenotype (%): 98% and 42%
  Total Cell Count: 228 and 171
[2]
  Population Fragmented Nuclei (%): 28% and 15%
  Population Healthy Nuclei (%): 52% and 80%
  Population Hoechst High Intensity Objects (%): 5% and 15%
  Population Membrane Permeable-Phenotype (%): 47% and 37%
  Population Mitotic Cells (%): 65% and 100%
  Population Normal (%): 94% and 84%
  Population Pyknosed Nuclei (%): 19%
  Population Tubulin-Different-Phenotype (%): 100% and 48%
  Total Cell Count: 128 and 83
[5]
  Population Apoptotic (%): 39% and 22%
  Population Fragmented Nuclei (%): 14% and 7%
  Population Healthy Nuclei (%): 46% and 88%
  Population Hoechst High Intensity Objects (%): 10% and 3%
  Population Membrane Permeable-Phenotype (%): 33% and 28%
  Population Mitotic Cells (%): 60% and 77%
  Population Normal (%): 89% and 96%
  Total Cell Count: 255 and 239
[6]
  Population Fragmented Nuclei (%): 19% and 9%
  Population Healthy Nuclei (%): 45% and 80%
  Population Hoechst High Intensity Objects (%): 13% and 11%
  Population Membrane Permeable-Phenotype (%): 36% and 35%
  Population Mitotic Cells (%): 44% and 87%
  Population Normal (%): 86% and 88%
  Total Cell Count: 144 and 92
